Key:
[1] = Cmax in Sprague-Dawley rat at 25 mg/kg, po by LC-MS/MS method; format: ADME, organism-based; parameters: dose 25 mg/kg, route oral; conditions: in vivo
How it was run: (§1)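 Male Sprague−Dawley rats given a single 25 mg/kg oral dose (aqueous 0.5% methyl cellulose suspension for one compound). Blood drawn from 0.08 to 48 h. LC-MS/MS, linear range 0.78−400 ng/mL.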

[2] = test system: Rattus norvegicus; assay: AUC in Sprague-Dawley rat at 25 mg/kg, po by LC-MS/MS method; conditions: in vivo
[3] = test system: Syrian golden hamster; assay: Antidyslipidemic activity in high fructose and high-fat diet fed dyslipidemic Syrian golden hamster model assessed as increase in HDL-cholesterol level at 25 mg/kg/day for 7 days; format: functional, Mesocricetus auratus
[4] = test system: Syrian golden hamster; assay: Antidyslipidemic activity in high fructose and high-fat diet fed dyslipidemic Syrian golden hamster model assessed as reduction in LDL-cholesterol level at 100 mg/kg/day, po for 7 days; format: functional, Mesocricetus auratus; parameters: scale not given: the % may be the effect or the level left
How it was run: (§2)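 Syrian golden hamsters fed high-fructose high-fat diet; oral dosing in 1% gum acacia at 10, 30, 100 mg/kg (or 25 mg/kg) for 7 days, sham control given vehicle; plasma TG, cholesterol, LDL-C, HDL-C, glycerol and NEFA (kits), lipoprotein lipase activity and body weight; % change versus HFD control, six hamsters per group.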

[5] = test system: Mus musculus; assay: Antihyperglycemic activity in diabetic C57BL/KsJ db/db mouse model assessed as reduction in plasma insulin level in hyperglycemia at 25 mg/kg, po qd for 10 days; format: functional; parameters: scale not given: the % may be the effect or the level left
How it was run: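 db/db mice dosed orally every day for 10 days. On day 11, retro-orbital blood was drawn and plasma insulin measured. Mean % change versus vehicle-treated control, 5 mice per group; Student t test.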

[6] = test system: Mus musculus; assay: Antidiabetic activity in diabetic C57BL/KsJ db/db mouse model assessed as improvement in glucose tolerance in hyperglycemia at 1 mg/kg, po measured 2 hrs post dose; format: functional
[7] = test system: Syrian golden hamster; assay: Antidyslipidemic activity in high fructose and high-fat diet fed dyslipidemic Syrian golden hamster model assessed as reduction in LDL-cholesterol level at 25 mg/kg/day for 7 days; format: functional, Mesocricetus auratus; parameters: scale not given: the % may be the effect or the level left; how it was run: as §2
[8] = test system: Syrian golden hamster; assay: Antidyslipidemic activity in high fructose and high-fat diet fed dyslipidemic Syrian golden hamster model assessed as reduction in glycerol level at 100 mg/kg/day, po for 7 days; format: functional, Mesocricetus auratus; parameters: scale not given: the % may be the effect or the level left; how it was run: as §2
[9] = test system: Syrian golden hamster; assay: Antidyslipidemic activity in high fructose and high-fat diet fed dyslipidemic Syrian golden hamster model assessed as reduction in glycerol level at 10 mg/kg/day, po for 7 day, po; format: functional, Mesocricetus auratus; parameters: scale not given: the % may be the effect or the level left; how it was run: as §2
[10] = test system: Syrian golden hamster; assay: Reduction in body weight in high fructose and high-fat diet fed dyslipidemic Syrian golden hamster model at 10 mg/kg/day, po for 7 days; format: functional, Mesocricetus auratus; parameters: scale not given: the % may be the effect or the level left
How it was run: (§3)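 HFD-fed Syrian golden hamsters, six per group, fed a high-fructose diet. Oral dosing in 1% gum acacia for 7 days. Sham group received vehicle. Plasma TG was measured and body weight tracked. Results given as % change versus HFD control.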

[11] = test system: Mus musculus; assay: Antidiabetic activity in po dosed diabetic C57BL/KsJ db/db mouse model assessed as reduction in postprandial glucose level in hyperglycemia measured 2 hrs post dose; format: functional
How it was run: (§4)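 db/db mice (C57BL/KsJ, 12−18 weeks, 40−50 g; selected by glucose 200−350 mg/dL) dosed orally daily for 10 consecutive days at 1, 3, 10, 25 or 50 mg/kg; postprandial blood glucose profile recorded on day 6 with food access interrupted; mean % change versus vehicle in 5 animals per group; Student t test.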

[12] = test system: Mus musculus; assay: Antidiabetic activity in diabetic C57BL/KsJ db/db mouse model assessed as improvement in glucose tolerance in hyperglycemia at 25 mg/kg, po measured 2 hrs post dose; format: functional
[13] = test system: Syrian golden hamster; assay: Antidyslipidemic activity in high fructose and high-fat diet fed dyslipidemic Syrian golden hamster model assessed as reduction in triglyceride level at 10 to 100 mg/kg/day for 7 days; format: functional, organism-based; conditions: Mesocricetus auratus; how it was run: as §2
[14] = test system: Mus musculus; assay: Reduction in body weight in diabetic C57BL/KsJ db/db mouse model in hyperglycemia at 25 mg/kg, po qd for 10 days relative to untreated control; format: functional; parameters: scale not given: the % may be the effect or the level left
How it was run: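 db/db mice (C57BL/KsJ, 12−18 weeks, 40−50 g, glucose 200−350 mg/dL), housed at 23 ± 2.0 °C on a 12 h light cycle. Oral dosing daily for 10 days. Blood glucose checked each morning through day 9. Body weight recorded daily from day 1 to day 10. Mean % change versus vehicle, 5 mice per group; Student t test.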

[15] = test system: Syrian golden hamster; assay: Antidyslipidemic activity in high fructose and high-fat diet fed dyslipidemic Syrian golden hamster model assessed as reduction in LDL-cholesterol level at 10 to 100 mg/kg/day for 7 days; format: functional, organism-based; conditions: Mesocricetus auratus; how it was run: as §2
[16] = Tmax in Sprague-Dawley rat at 25 mg/kg, po by LC-MS/MS method; format: ADME, organism-based; parameters: dose 25 mg/kg, route oral; conditions: in vivo; how it was run: as §1
[17] = test system: Syrian golden hamster; assay: Antidyslipidemic activity in high fructose and high-fat diet fed dyslipidemic Syrian golden hamster model assessed as increase in HDL-cholesterol level at 30 mg/kg/day, po for 7 day, po; format: functional, Mesocricetus auratus; how it was run: as §2
[18] = test system: Mus musculus; assay: Antidiabetic activity in diabetic C57BL/KsJ db/db mouse model assessed as reduction in postprandial glucose level in hyperglycemia at 10 mg/kg, po measured 2 hrs post dose; format: functional; parameters: scale not given: the % may be the effect or the level left; how it was run: as §4
[19] = test system: Syrian golden hamster; assay: Antidyslipidemic activity in high fructose and high-fat diet fed dyslipidemic Syrian golden hamster model assessed as reduction in body weight at 25 mg/kg/day for 7 days; format: functional, Mesocricetus auratus; parameters: scale not given: the % may be the effect or the level left; how it was run: as §2
[20] = test system: Syrian golden hamster; assay: Antidyslipidemic activity in high fructose and high-fat diet fed dyslipidemic Syrian golden hamster model assessed as reduction in cholesterol level at 30 mg/kg/day, po for 7 day, po; format: functional, Mesocricetus auratus; parameters: scale not given: the % may be the effect or the level left
[21] = Oral bioavailability in Sprague-Dawley rat at 25 mg/kg by LC-MS/MS method; format: ADME, organism-based; conditions: in vivo; how it was run: as §1
[22] = test system: Mus musculus; assay: Antihyperglycemic activity in diabetic C57BL/KsJ db/db mouse model assessed as improvement in glucose tolerance in hyperglycemia at 25 mg/kg, po qd for 10 days; format: functional
How it was run: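 Male/female C57BL/KsJ db/db mice, 12−18 weeks, 40−50 g, selected for glucose 200−350 mg/dL. Oral dosing daily for 10 days. OGTT on day 10 after an overnight fast: compound at −30 min, then 3 g/kg oral glucose at 0 min. Glucose read at 30, 60, 90 and 120 min. AUC taken versus vehicle, 5 mice per group.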

[23] = test system: Syrian golden hamster; assay: Antidyslipidemic activity in high fructose and high-fat diet fed dyslipidemic Syrian golden hamster model assessed as increase in lipoprotein lipase level at 30 mg/kg/day, po for 7 day, po; format: functional, Mesocricetus auratus; how it was run: as §2
[24] = test system: Mus musculus; assay: Antidiabetic activity in diabetic C57BL/KsJ db/db mouse model assessed as improvement in glucose tolerance in hyperglycemia at 3 mg/kg, po measured 2 hrs post dose; format: functional
[25] = test system: Syrian golden hamster; assay: Reduction in body weight in high fructose and high-fat diet fed dyslipidemic Syrian golden hamster model at 100 mg/kg/day, po for 7 days; format: functional, Mesocricetus auratus; parameters: scale not given: the % may be the effect or the level left; how it was run: as §3
[26] = test system: Syrian golden hamster; assay: Antidyslipidemic activity in high fructose and high-fat diet fed dyslipidemic Syrian golden hamster model assessed as reduction in NEFA level at 100 mg/kg/day, po for 7 days; format: functional, Mesocricetus auratus; parameters: scale not given: the % may be the effect or the level left; how it was run: as §2
[27] = Mean residence time in Sprague-Dawley rat at 2.5 mg/kg, iv by LC-MS/MS method; format: ADME, organism-based; parameters: dose 2.5 mg/kg, route intravenous; conditions: in vivo
How it was run: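 Male Sprague−Dawley rats given a single 2.5 mg/kg iv dose; one formulation was DMF/PG/water (2:4:4), 0.2 μ filtered. Blood drawn from 0.08 to 48 h. Plasma assayed by LC-MS/MS with linear range 0.78−400 ng/mL.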

CC(C)(C)NC[C@H](O)COc1ccc2c(=O)cc(-c3cc(OCc4ccccc4)cc(OCc4ccccc4)c3)oc2c1
Cmax [1]: 70.3 ng/mL | AUC [2]: 1798.22 ng·h/mL | Activity [3]: 20.5% | Activity [4]: 68.4% | Activity [5]: 53.4% | Activity [6]: 21.46% | Activity [7]: 30.1% | Activity [8]: 50.5% | Activity [9]: 14.4% | Activity [10]: 7.38% | ED50 [11]: 1.72 mg/kg | Activity [12]: 44.6% | Activity [13]: Dose-dependent effect | Activity [14]: 28.2% | Activity [15]: Dose-dependent effect | Tmax [16]: 8 h | Activity [17]: 21% | Activity [18]: 28.8% | Activity [19]: 14.3% | Activity [20]: 27.2% | bioavailability [21]: 27% | Activity [22]: 38.8% | Activity [23]: 31.2% | Activity [24]: 35.1% | Activity [25]: 12.5% | Activity [26]: 59.1% | MRT [27]: 13.5 h

Source: ChEMBL document CHEMBL2169868, “Flavone-based novel antidiabetic and antidyslipidemic agents” (J Med Chem, 2012)
